RGS4 block: inhibitors of human RGS4 | HEK293 M3R/RGS4 inducible, Fluo-4 calcium flux; stronger effect = higher value; triggered by carbachol at its EC20 | B-score at 10 µM | 310,000 compounds, 0.45% hits | AID 463165;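 active = B-score, a plate-corrected calcium signal, over three deviations above library mean, with baseline fluorescence within five deviations of library mean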;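 also: RGS4 expression induced by doxycycline in cells with stable M3 receptor; B-score is computed from the integrated fluorescence ratio over baseline after carbachol; higher B-score means a larger calcium signal and so more RGS4 inhibition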
Target sequence (P49798 whole entry, looked up): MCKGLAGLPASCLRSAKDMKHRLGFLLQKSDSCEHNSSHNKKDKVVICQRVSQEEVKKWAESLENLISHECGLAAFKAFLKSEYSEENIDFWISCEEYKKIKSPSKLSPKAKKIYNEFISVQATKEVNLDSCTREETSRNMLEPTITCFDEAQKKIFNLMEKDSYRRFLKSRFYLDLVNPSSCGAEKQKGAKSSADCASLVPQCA
MrgX1 allo act: human MrgX1 positive allosteric modulation, primary screen; MrgX1-HEK293, Fluo-4 calcium flux, FDSS; stronger effect = higher value; B-score at 10 µM; 310,000 compounds, 0.63% hits;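 active = plate-corrected calcium response at least 3 library SD above typical, normal starting fluorescence, not activating the receptor alone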;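 also: compound read alongside a low EC10 to EC30 dose of BAM8-22 agonist; peak minus trough fluorescence over baseline measured at the second addition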
MrgX1 agonist: activates human MrgX1 receptor signaling; Q96LB2; MrgX1-HEK293 cells, Fluo-4 calcium fluorescence, agonist mode; stronger effect = higher value; B-score at 10 µM; 310,000 compounds, 0.44% hits;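 active = calcium response B-score plate-corrected fluorescence ratio at least 3 library SD, with starting fluorescence B-score inside 5 SD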
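Test system: HEK293 cells stably expressing human MrgX1 receptor; amount: 15,000 cells per well; doses: compound delivered in addition one of three; times: overnight plating before 1 h dye loading; detection: Fluo-4 NW calcium-flux fluorescence, kinetic read; read-out basis: B-scored fluorescence response ratio; controls: positive and negative controls per plate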
MrgX1 antag: antagonists of human MrgX1 receptor; AID 588676; B-score at 10 µM; Q96LB2; 310,000 compounds, 1.3% hits; MRGX1-HEK293 calcium flux, Fluo-4, BAM8-22 antagonism; stronger effect = lower value;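 active = calcium-response B-score plate-corrected more than 3 library SD below zero, starting fluorescence within 5 deviations, no agonist response on first addition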;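 also: peak minus trough fluorescence over baseline after final BAM8-22 challenge near maximal dose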
RGS4 pot: potentiators or activators of RGS4; HEK293 M3R/inducible RGS4, carbachol calcium flux Fluo4; stronger effect = lower value; B-score at 10 µM; 310,000 compounds, 0.92% hits; AID 463111;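 active = B-score of the integrated calcium signal more than 4 SD below the library mean, with starting fluorescence not abnormally high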;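 also: negative B-score means reduced calcium response which marks RGS4 activation or potentiation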
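test system = HEK293 cells with stable M3R and inducible RGS4 | schedule = recording 10 s baseline at 1 Hz, 100 s post-agonist | technique = Fluo4-AM (2 µM) calcium-flux fluorescence, kinetic read | measure = Agonist-evoked peak-minus-minimum fluorescence over baseline, integrated ratio, B score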
An asterisk follows results filed as active; i = inactive; . = no result given; ! = not confirmed by another sample. Only some compounds are listed: those with a hit (about 3.5% of all), similar ones and a draw of the others.

SMILES	RGS4 block	MrgX1 allo act	MrgX1 agonist	MrgX1 antag	RGS4 pot
COc1cc(OC)cc(C(=O)NCCc2ccc(OC)c(OC)c2)c1	i	i	i	i	i
N[C@@H](CCC(=O)N[C@@H](CSN=O)C(=O)NCC(=O)O)C(=O)O	.	i	i	i	.
CCOC(=O)C1=NN(C(=O)c2ccccc2)C(O)(c2ccc(C)cc2)C1 (configuration not stated)	i	i	i	i	i
Cc1ccc(-c2nc3ccc(Cl)cc3c(=O)n2O)cc1	i	i	37*	i	i
CC1=NN(c2ccc(Br)cc2)C(=O)/C1=C/c1cccs1	i	14*	i	i	i
COc1ccccc1NC(=O)NCCN1CCCCC1	i	i	i	i	i
Cc1ccc(-c2nc(CN(C)Cc3cccc4cnccc34)c(C)o2)s1	i	i	28*	i	i
CC(OCCN1CCCC1)(c1ccc(F)cc1)c1ccc(F)cc1	i	i	i	i	-7.5*
O=C(NN1C(=O)c2ccccc2NC1c1ccoc1)c1ccc([N+](=O)[O-])cc1 (configuration not stated)	i	i	i	-4.6*	i
O=C(O)C(NS(=O)(=O)c1ccccc1)C(O)c1ccccc1 (configuration not stated)	i	i	i	i	i
O=C(O)CC/C(=N\Nc1ccc([N+](=O)[O-])cc1)c1ccccc1	i	i	i	-5.9*	i
CC(C)(C)NC(=O)C(c1ccncc1)N(Cc1ccco1)C(=O)c1ccc(-c2ccccc2)[nH]1 (configuration not stated)	i	i	i	i	i
Cc1nc2cc(C(=O)O)ccc2n1-c1ccccc1	i	i	i	i	i
COc1cc(/C=C(\C#N)c2nc3ccccc3[nH]2)cc(OC)c1O	i	i	44*	i	i
Cn1c(Cn2c(C(F)(F)F)nc3ccccc32)nc2ccccc21	i	i	i	-4.9*	i
c1ccc(-c2c(-c3ccccc3)n(Cc3ccco3)c3ncnc(NCCCn4ccnc4)c23)cc1	i	i	i	i	-8.5*
Cc1cccc(CNC(=O)Cn2ccc3cc(S(=O)(=O)N4CCCCCC4)ccc32)c1	i	i	i	i	i
CCOC(=O)c1c(CN2CCN(C)CC2)n(C)c2cc(Br)c(OC)cc12	i	i	i	i	i
C#CCNC(=O)C1=C[C@@H](c2ccc(C#C)cc2)[C@H](CCCO)[C@@H](OCC)O1	i	i	i	-8.4*	i
O=C(CNC(=O)c1cccs1)OCC(=O)c1ccccc1	i	i	i	i	i
CC(Cc1ccccc1)NC(=O)c1cc2ccccc2o1 (configuration not stated)	i	i	i	i	i
CN(c1ccc(C(=O)N2CCN(Cc3ccc4c(c3)OCO4)CC2)cc1)S(=O)(=O)c1ccccc1	i	i	i	i	i
COc1ccc(N2CCN(CC(O)COc3ccc([N+](=O)[O-])cc3)CC2)cc1 (configuration not stated)	i	i	i	i	i
CC(C)N(C)Cc1nnnn1CC(=O)NCc1cc(F)cc(C(F)(F)F)c1	i	i	i	i	i
O=C(NCc1ccccc1)c1sc(=S)n2c1[nH]c(=O)c1ccccc12	i	i	51*	i	i
SMILES	RGS4 block	MrgX1 allo act	MrgX1 agonist	MrgX1 antag	RGS4 pot
O=C1S/C(=C\c2ccc(N3CCOCC3)o2)C(=O)N1Cc1ccc(F)cc1	.	i	i	i	.
Cn1cccc1/C=N/n1c(-c2ccc(Cl)cc2)n[nH]c1=S	i	i	i	i	i
CCOC(=O)C1=C(C)Nc2nc(SCC)nn2C1c1ccc(OC)cc1 (configuration not stated)	i	i	i	i	i
Cc1ncc(CO)c2c1Oc1nc(-c3ccccc3F)nc(SCC(=O)N(C)c3ccccc3)c1C2	i	i	i	i	i
CC(C)(C)[C@H]1C=C(C(=O)N2CCN(Cc3ccccc3)CC2)O[C@@H](OCc2ccc(CO)cc2)C1	i	7.4*	i	i	i
C#CCOCCOCCOCCNc1nc(N2CCN(C(=O)CCCCCCCCCCNC(=O)[C@H](CCCCN)n3cc(C[C@@H](C)CC)nn3)CC2)nc(N2CCN(C(=O)CCCCCCCCCCNC(=O)[C@@H]([C@H](C)O)n3cc(C)nn3)CC2)n1	.	6.9*	i	i	.
Cc1ccc(-n2c(O)c(/C=N/n3cnnc3)c3ccccc3c2=O)cc1	i	9.4*!	i	i	i

Screening data as filed in PubChem.
